First the molecules themselves.
B1: tRNA (parent)
chain: GUUCCGUUGGCGUAAUGGUAACGCGUCUCCCUCCUAAGGAGAAGACUGCGGGUUCGAGUCCCGUACGGAACG

This sample holds only a part of the variants without activity.

The variants in this data set derive from B1. In words: yeast fitness relative to wild type (ratio to wild type); higher = fitter; tRNA-Arg(CCU), competitive growth, 37 C, YPD. The procedure, abridged:
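Variants of the tRNA-Arg(CCU) gene, chemically synthesised with a 3% per-site mutation rate at 69 sites, were placed at the native genomic locus in Saccharomyces cerevisiae. The pooled strains were competed in YPD at 37°C for 24 hours in six parallel replicates. Gene amplicons from the start population and from each end population were read by 100-nucleotide paired-end sequencing. Darwinian fitness relative to wild type came from changes in genotype frequencies; genotypes needed ≥ 100 starting reads, and estimates < 0.5 were set to 0.5.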
In the case of C34U G48A, the yeast fitness came out at 0.798.
The figure for C34G G51C is 0.609; for C34G G51A it is 0.94.
The figure for C34A C49U U59C is at most 0.5; for A36C A70U it is 0.703.
The figure for A36G G51A is 0.744; for C33U C55A C66U it is 0.562; for A36C A37G C49A it is 0.541.
Take C33U A43G G48C: the yeast fitness was at most 0.5.
With C34U G41A C55A the figure was at most 0.5.
With C34A A37G C66U the figure was at most 0.5.
On to C33G C55G G67A, for which the yeast fitness was at most 0.5.
With C33G A36C C49A C60G A70U the figure was at most 0.5.
C33U: the yeast fitness was 0.694.
The figure for C33A is 0.795.
On to C33G, for which the yeast fitness stood at 0.743.
With C33A U35C C46U C49U G52C C61U C66U the figure was at most 0.5.
The figure for C33U U54C C61G is at most 0.5; for C33A A36C G51A it is 0.721; for C33G A57G C61G A65G C66U it is at most 0.5.
The figure for C34G G51A C66U is 0.649.
For the variant C33U G48A A69C, the yeast fitness is 0.705.
With C33U G39C G51A C60G the figure was at most 0.5; with U32G U35A A36G C66U, at most 0.5.
In the case of A36G A45U C49U, the yeast fitness amounted to 0.882.
With U35A A43G U64C the figure was at most 0.5; with C34G G41C C49U C62A A69C, at most 0.5.
The figure for C33U G44A C61U is 0.675; for C33U C49A G63C it is at most 0.5.
As for C34U G56A A70G, the yeast fitness is at most 0.5.
The figure for C33G A40G G51C C61U is at most 0.5; for U35C A37G C60U it is at most 0.5.
Regarding U35A A40U, the yeast fitness is 0.718.
With A36C U53C G56U the figure was 0.603; with A36C A65U, 0.667; with A36C A65G, 0.598.
For the variant A36C G38C A45G G50C, the yeast fitness was at most 0.5.
The figure for C34G G63A A70C is at most 0.5; for U32G C49U G56A it is 0.744.
For C33U G52A A57U, the yeast fitness was at most 0.5.
The figure for A36C C61G is 0.609; for C34G C60G it is 0.782; for C33U G39A A70U it is at most 0.5.
As for C34A U47C, the yeast fitness came to 0.646.
For the variant U35A A42C C46U, the yeast fitness stood at 0.521.
Consider U35C A45C, for which the yeast fitness was 0.862.
With U32G C46G the figure was 0.757.
The figure for A36G A42G is 0.797; for C34A A45C it is 0.675; for C33G A70U it is 0.714.
With A36C A37C G51C the figure was at most 0.5; with C34A A42G, 0.676; with A36C A43C C66A, 0.731.
In the case of A36G C66G, the yeast fitness was found to be 0.689.
With C33U A36C A40U the figure was 0.609; with C34U C55A, 0.623; with C34U C55U, 0.569.
Regarding C34G C66A, the yeast fitness stood at 0.543.
As for C34U C61U, the yeast fitness came to 1.
Take C34U C61G: the yeast fitness was at most 0.5.
The figure for C34A G67U is 0.717; for C34A G67C it is 0.782; for U35A A42G A43C it is 0.581.
With C34A C55G U64C A65C the figure was at most 0.5.
C33U A43G C66U: the yeast fitness was 0.544.
The figure for A36G C49U C61A is at most 0.5.
The figure for C34G G50A is 0.644; for U32G A57C C62G C66G it is 0.567; for C34A U54A it is at most 0.5.
Consider C34U C46G C62U, for which the yeast fitness came to 0.549.
With U35A A37G A43C U54C the figure was at most 0.5.
In the case of U35G A40G U54G, the yeast fitness is at most 0.5.
Regarding C33G A45C C61G, the yeast fitness was 0.567.
Regarding C33A C60G, the yeast fitness was 0.613.
Consider C33G A45C U54C, for which the yeast fitness was at most 0.5.
The figure for A36G C46G is 1.08; for C33G G51A C55A C66U it is 0.56.
The figure for C34G A40C C46G is 0.562.
With A36C A43C C61G A70G the figure was at most 0.5; with A36C A40G G58C C60A, 0.537; with U35A U53C, at most 0.5.
With A36C C46U U53A, the yeast fitness stood at 0.639.
With U35C A37C C62U A65C the figure was at most 0.5; with A36G A37U C55G, 0.69; with C33A C34A G56A, at most 0.5.
The figure for U35A C55U A65G is at most 0.5; for U35A C62U it is 0.732; for C34A G39C A40C G56C C61G C62G it is at most 0.5.
As for C33U C66U, the yeast fitness stood at 0.651.
Regarding A36G G56A A69U, the yeast fitness turned out to be 0.718.
The figure for C33G C34U U53C is 0.577.
The figure for U35C A45C C49G G56A A57U G63A is at most 0.5.
With C34U A45U C62A the figure was at most 0.5; with U35A G52C, at most 0.5; with U35C G41A A45U, 0.664.
As for U35A G58C, the yeast fitness stood at 0.634.
The figure for U35A G51C U54C A57U is at most 0.5; for C33U A57G it is 0.628.
The figure for A36C C49U C55U is 0.643; for C33A A57U C66U A69U it is at most 0.5.
With C34U U47C C55A A70U the figure was 0.562.
Turning to C34A G38A, the yeast fitness came out at 0.699.
The figure for C34A G41A C55G C66U is at most 0.5; for C33G C34G C46U it is 0.547; for C33U U47G C49U it is 0.581.
On to U35G A42G G56C, for which the yeast fitness was determined as 0.59.
With U35C G48C the figure was 0.973; with C34U G58C, 0.757; with U35A A69C A70C, 0.535.
With U35G G38A G52C the figure was 0.678; with C34A C62U, 0.785; with C33A U54A, at most 0.5.
The figure for C33U A43U C49G G50C C61U is at most 0.5; for C34A A40C it is 0.747.
On to U32G C34A G38A A70G, for which the yeast fitness was at most 0.5.
With C34A A65G the figure was 0.69; with C34A A40C U54C, at most 0.5.
In the case of C34G A57C, the yeast fitness is at most 0.5.
The figure for A36G U53C is 0.724.
In the case of C33G U35G A37C A43C G44A U64C, the yeast fitness was at most 0.5.
As for C33A A37U C55U A57C G58C, the yeast fitness is at most 0.5.
In the case of C34G G41A A45G A57G C60G C62U, the yeast fitness is at most 0.5.
On to C34U A36G C55G A57U G67A, for which the yeast fitness turned out to be 0.568.
With U35G A42G U47A, the yeast fitness was at most 0.5.
With C33U G48A C60U U64G A65U the figure was 0.606.
Regarding A36C A45C G48A A65C, the yeast fitness was at most 0.5.
With U32G G39C A57U U59A A69C the figure was at most 0.5; with C34G C49U C66U, 0.557.
The figure for A36G C49G A70G is 0.53; for C33A A37U C62A it is 0.503; for A36G G38C U59A it is at most 0.5.
The figure for C33A G38C A43G is at most 0.5.
For the variant A36C G39C A65C A69C, the yeast fitness is at most 0.5.
Regarding U35G A45C, the yeast fitness came out at 0.617.
As to C33G A57U A70U, the yeast fitness was at most 0.5.
With C33A A36U the figure was 0.615.
Regarding C33U A69C, the yeast fitness turned out to be 0.726.
The figure for C33G A45U C55U is at most 0.5.
In the case of A36C A37C U53G, the yeast fitness was at most 0.5.
The figure for U35C A45C C49G is 0.562; for C34U C66G it is 0.56; for A36C C49U C55U C60U it is at most 0.5.
Consider A36G A37U G67A, for which the yeast fitness was at most 0.5.
With C34U G58C A69U the figure was at most 0.5; with U32G G48C G58C, at most 0.5; with C34U A40U A57U, at most 0.5.
Take C34G A45G U59G: the yeast fitness is at most 0.5.
The figure for C34G A43U A70C is at most 0.5; for A36G C55G it is 0.623.
With A36C G67A the figure was 0.607; with A36G A42G C49G, at most 0.5.
Consider C34G A42U, for which the yeast fitness stood at 0.621.
In the case of A36G A37C A45C C46G, the yeast fitness came to 0.554.
With U35C C61G A69G the figure was at most 0.5; with A36C U47A G48C A57C A65U, at most 0.5.
As to U35G A65C, the yeast fitness worked out at 0.639.
With A36G U47A the figure was 0.789.
With C34G U53C C55G the figure was at most 0.5.
As for C34G U47A G67A, the yeast fitness was at most 0.5.
For the variant C33U C49G, the yeast fitness was found to be 0.817.
As to A36C C62G, the yeast fitness was determined as 0.575.
The figure for C33G U53C is at most 0.5; for C34U A69C it is 0.774; for U35C A37C G39A it is at most 0.5.
Consider U32G G41C C46U, for which the yeast fitness worked out at 0.647.
With C34G A40C G44A A69U the figure was at most 0.5.
Regarding C33G A65U, the yeast fitness was found to be 0.728.

The values are drawn from the RNAGym collection of RNA variant scans (doi:10.1126/science.aae0568).
